# XBP1 UPR activ – activators of adaptive arm of unfolded protein response (XBP1) | CHO-XBP1 luciferase reporter, IRE1-XBP1 UPR activation, luminescence; percent of tunicamycin response, DMSO as zero | AID 463104 | activation, % at 20 µM | hit rate 0.33% among 330,000;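 active = versus positive control, 20 µM dose yields 30% or more activation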;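 also: 100% = tunicamycin at 10 µg/mL and 0% = DMSO only wells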
#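 incubation = overnight seeding at 37 °C, 6 h compound treatment at 37 °C | assay system = CHO-XBP1 cells stably carrying IRE1-XBP1-driven luciferase reporter | input = 1000 cells per well | detection = luciferase luminescence | dosing = single point, 20 µM final compound, 1% DMSO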
# CHOP inhibitor – blocks CHOP induction under ER stress. CHO-K1 CHOP-promoter luciferase, tunicamycin-induced, 15-18 h. inhibition, % at 10 µM. hit rate 3.8% among 220,000. AID 2732;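 active = compounds that reduced the stress-induced luciferase reporter signal by more than about 70% of percent inhibition, limit read from the data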;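 also: 0% = tunicamycin plus vehicle and 100% = wells without tunicamycin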
# A1 inh – inhibitors of the anti-apoptotic protein A1, read as caspase activation; MEF A1-2A-BIM cells, Caspase-Glo 3/7 luminescence, 3 h; percent of clofoctol response, vehicle zero; hit rate 0.066% among 330,000; caspase activation, % (no concentration beside the values);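 active = over half of replicate activation scores above 10%, or exactly half above 10 with the replicate mean above 10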
# CHOP UPR activ – activators of apoptotic arm of unfolded protein response (CHOP). CHO-CHOP luciferase reporter, UPR activation, luminescence; percent of tunicamycin response over DMSO baseline. activation, % at 10 µM. hit rate 0.34% among 330,000. AID 449763;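 active = at 10 µM dose, activation of 40% or more, normalized to positive control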;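 also: 100% = tunicamycin at 10 µg/mL and 0% = DMSO alone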
#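 Test system: CHO-CHOP cells, stable luciferase reporter of PERK-eIF2a-CHOP signalling | Quantity: 500 CHO-CHOP cells per well | Buffer or medium: F12 plus 10% serum | Compound dosing: 10 µM single point, 0.5% DMSO | Schedule: 6 h compound treatment, 37 °C | Signal: Luciferase luminescence | Control set: Tunicamycin high control, DMSO low control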
# * hit, by the source's call; / = no result shown. This is one part of a sample in which hits are shown more often than they occur.
SMILES,XBP1 UPR activ,CHOP inhibitor,A1 inh,CHOP UPR activ
CCCn1c(O)c(N=NC(=O)c2ccco2)c2ccccc21,6,6,0,3
c1ccc(-c2nc(-n3nc4ccccc4n3)nc3ccccc23)cc1,16,74*,1,-2
Cc1ccc2cc3cc(C(=O)N4CCN(Cc5ccccc5)CC4)sc3nc2c1,-2,74*,1,1
COc1ccc(C2=C(Nc3ccc(F)cc3)c3ccccc3C2=O)cc1,-1,-9,0,-3
Cc1ccccc1N1C(=O)C(Cl)=C(N2CCCCCC2)C1=O,0,80*,0,-4
Cc1ccc(-n2c(SCC(=O)Nc3nccs3)nc3c(c2=O)SCC3)cc1,9,24,-1,2
COc1ccc(-c2cc(C(F)(F)F)c3c(N)c(C(=O)NCCSC)sc3n2)cc1,55*,/,1,1
COC(=O)c1c(C)oc2ccc(OC(=O)c3cccs3)cc12,-1,86*,1,-3
CCC(C)NC(=O)CSc1nc2scc(-c3ccccc3)c2c(=O)[nH]1 (stereo not drawn),-2,4,0,0
CC(=O)OC(C(=O)Nc1ccccc1)C(C)S(=O)(=O)c1ccccc1 (stereo not drawn),-1,18,-1,1
Cc1ccccc1CS(=O)(=O)Cc1ccc(C(=O)NCCCN2CCOCC2)o1,-1,4,0,2
CC1(C)Cc2c(cnn2-c2ccccc2)C(=O)/C1=N\NC(=O)c1ccncc1,-1,/,1,-1
COc1ccc(-c2n[nH]c(C)c2-c2cscn2)c(O)c1,-2,4,0,0
Cc1ccc(S(=O)(=O)Oc2ccc3c(c2)O/C(=C\c2cccnc2)C3=O)cc1,-2,78*,0,0
CCCOc1cc(C)c(S(=O)(=O)n2ccc(C)n2)cc1C,-5,93*,-1,2
OCc1ncccc1O,1,10,0,1
COc1ccc(C(=O)N2CCN(c3ccc([N+](=O)[O-])c(NCCc4ccc(OC)c(OC)c4)c3)CC2)cc1,2,81*,0,5
CS(=O)(=O)c1ccc(C(=O)N(CCc2ccccc2)Cc2ccccc2)cc1,-3,/,0,0
OC(COc1cccc2ccccc12)CN1CCN(c2cccc(Cl)c2)CC1 (stereo not drawn),-2,71*,2,0
C=CCn1c(SCCOc2ccc(OC)cc2)nnc1C(CO)NC(=O)c1ccc(OC)cc1 (stereo not drawn),-3,24,1,-1
CC(=O)NNC(=O)C(O)(c1ccccc1)c1ccccc1,1,-5,0,2
Oc1cccc(-c2nc3ccc4ccccc4c3c3c2CCC3)c1,3,82*,0,4
CCCCCCc1nc2ccccc2c(=O)n1NC(=O)c1c(O)c2cccc3c2n(c1=O)CCC3,/,85*,/,/
CCN(CC)CCCN1C(=O)C(=O)/C(=C(/O)c2ccc(Cl)cc2)C1c1ccccn1 (stereo not drawn),0,/,1,0
COc1cccc(C2=Nn3c(nnc3-c3ccccc3O)SC2)c1,4,70,-1,0
SMILES,XBP1 UPR activ,CHOP inhibitor,A1 inh,CHOP UPR activ
CCCCCCCCNC(=O)/C(C#N)=C/c1ccc(SC)cc1,0,93*,2,3
COc1ccc(S(=O)(=O)Nc2ccccc2-c2nnn(CC(=O)Nc3ccccc3OC)n2)cc1,0,76*,-1,3
C=CCn1c(SCC(=O)N(CC)C2CCS(=O)(=O)C2)nnc1-c1ccccc1 (stereo not drawn),1,/,0,0
CCCCCCCCCC[n+]1cccc2c3ccccc3ccc21,/,106*,/,/
CCn1c(=O)c2cc(C(=O)Nc3ccc(OC)cc3OC)sc2c2ccccc21,-1,-4,0,-1
O=S1(=O)CC(N2CCOCC2)c2ccccc21 (stereo not drawn),-5,19,0,-3
COc1ccc(S(=O)(=O)N2CCC(C(=O)NCCc3ccc4c(c3)OCO4)CC2)cc1,-3,-30,0,-1
Cc1cc(C)cc(NC(=O)N2CCC(c3nc4ccccc4o3)CC2)c1,-3,74*,-1,0
O=C(Nc1ccc(-c2cc3ccccc3oc2=O)c(Cl)c1)c1cccnc1,1,33,0,-1
